# Experimental data as given in paper PMC8167812 (Cell reports, 2021).
# Assays:
# Clr4-SET = Clr4-SET (Schizosaccharomyces pombe, UniProt O60016); test: Thermal shift assay, Clr4-SET; format: binding, fission yeast (S. pombe); settings: without peptide, SYPRO orange, Figure S3C
# Summary of the method: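 Clr4 SET domain (residues 190–490) was expressed in Rosetta E. coli and purified on Talon resin. Protein at 3 μM was mixed with 150 μM SAM in 50 mM Tris pH 8.0, 1 mM EDTA and 0.5 mM DTT, held 10 min at room temperature then 10 min on ice. SYPRO orange was added and the sample ramped 25–99 °C in 1 °C steps over 75 min. Curves were min–max normalised; samples were run in duplicate.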
# TetR-Clr4 at tetO = test: ChIP analysis of TetR-Clr4 release from tetO after tetracycline addition; format: cell-based, fission yeast (S. pombe); settings: tetracycline 10 μM
# Sequence of Clr4-SET (O60016 190-490): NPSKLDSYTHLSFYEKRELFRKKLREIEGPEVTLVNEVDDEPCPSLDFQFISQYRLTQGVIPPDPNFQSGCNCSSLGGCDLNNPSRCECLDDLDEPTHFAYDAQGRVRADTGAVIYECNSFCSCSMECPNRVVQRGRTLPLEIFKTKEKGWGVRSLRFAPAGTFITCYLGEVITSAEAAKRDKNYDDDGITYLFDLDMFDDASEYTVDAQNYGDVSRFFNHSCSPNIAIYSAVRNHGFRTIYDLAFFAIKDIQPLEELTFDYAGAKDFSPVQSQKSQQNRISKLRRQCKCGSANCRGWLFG
smiles,measurement,setting,value
"C[S+](CC[C@H](N)C(=O)[O-])C[C@H]1O[C@@H](n2cnc3c(N)ncnc32)[C@H](O)[C@@H]1O (stereo partly drawn) [SAM, S-adenosyl-methionine]",thermal stability of Clr4 on addition of SAM alone,Clr4-SET,greater thermal stability of Clr4
CN(C)[C@@H]1C(O)=C(C(N)=O)C(=O)[C@@]2(O)C(O)=C3C(=O)c4c(O)cccc4[C@@](C)(O)[C@H]3C[C@@H]12 [tetracycline],release of TetR-Clr4 from tetO,"TetR-Clr4 at tetO; hht3-K9M cells, samples at 5, 10, and 20 minutes",a delay in the release of TetR-Clr4
same,time in which most TetR-Clr4 is released from tetO,"TetR-Clr4 at tetO; 30°C, ChIP-qPCR normalized to act1+",≤ 5 min
